From ChEMBL document CHEMBL3259728, “Design, synthesis and biological evaluation of some novel substituted quinazolines as antitumor agents” (2014)

Tests used:
Assay type in all cases: functional
Malme-3M = assay: Growth inhibition of human MALME-3M cells at 10 uM after 48 hrs by SRB assay; conditions: read-out: GI
Summary of the method: (§1)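 NCI-60 primary one-dose screen run at the US NCI, with human tumour lines from nine cancer types. Compound added once at 10^-5 M, followed by 48 h incubation. End point was sulforhodamine B protein staining read spectrophotometrically. Result given as percent growth of treated cells against untreated controls, reported as % growth inhibition.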

NCI-H226 = assay: Growth inhibition of human NCI-H226 cells at 10 uM after 48 hrs by SRB assay; conditions: NCI-H226, 48 h, read-out: GI; summary of the method: as §1
NCI-H460 = assay: Growth inhibition of human NCI-H460 cells at 10 uM after 48 hrs by SRB assay; conditions: NCI-H460, 48 h, read-out: GI; summary of the method: as §1
[1] = Growth inhibition of human OVCAR3 cells at 10 uM after 48 hrs by SRB assay; conditions: OVCAR-3, 48 h, read-out: GI; summary of the method: as §1
[2] = Growth inhibition of human HCT15 cells at 10 uM after 48 hrs by SRB assay; conditions: HCT-15, 48 h, read-out: GI; summary of the method: as §1
[3] = Growth inhibition of human SF539 cells at 10 uM after 48 hrs by SRB assay; conditions: SF-539, 48 h, read-out: GI; summary of the method: as §1
SK-MEL-2 = assay: Growth inhibition of human SK-MEL-2 cells at 10 uM after 48 hrs by SRB assay; conditions: SK-MEL-2, 48 h, read-out: GI; summary of the method: as §1
HOP-62 = assay: Growth inhibition of human HOP62 cells at 10 uM after 48 hrs by SRB assay; conditions: HOP-62, 48 h, read-out: GI; summary of the method: as §1
PC-3 = assay: Growth inhibition of human PC3 cells at 10 uM after 48 hrs by SRB assay; conditions: PC-3, 48 h, read-out: GI; summary of the method: as §1
SW-620 = assay: Growth inhibition of human SW620 cells at 10 uM after 48 hrs by SRB assay; conditions: SW-620, 48 h, read-out: GI; summary of the method: as §1
M14 = assay: Growth inhibition of human M14 cells at 10 uM after 48 hrs by SRB assay; conditions: M14, 48 h, read-out: GI; summary of the method: as §1
SR = assay: Growth inhibition of human SR cells at 10 uM after 48 hrs by SRB assay; conditions: read-out: GI; summary of the method: as §1
[4] = Growth inhibition of human OVCAR5 cells at 10 uM after 48 hrs by SRB assay; conditions: OVCAR-5, 48 h, read-out: GI; summary of the method: as §1
[5] = Growth inhibition of human EKVX cells at 10 uM after 48 hrs by SRB assay; conditions: read-out: GI; summary of the method: as §1
NCI-H322M = assay: Growth inhibition of human NCI-H322M cells at 10 uM after 48 hrs by SRB assay; conditions: read-out: GI; summary of the method: as §1
MDA-MB-231 = assay: Growth inhibition of human MDA-MB-231 cells at 10 uM after 48 hrs by SRB assay; conditions: MDA-MB-231, 48 h, read-out: GI; summary of the method: as §1
[6] = Growth inhibition of human UACC62 cells at 10 uM after 48 hrs by SRB assay; conditions: UACC-62, 48 h, read-out: GI; summary of the method: as §1
[7] = Growth inhibition of human UO31 cells at 10 uM after 48 hrs by SRB assay; conditions: UO-31, 48 h, read-out: GI; summary of the method: as §1
[8] = Growth inhibition of human HOP92 cells at 10 uM after 48 hrs by SRB assay; conditions: HOP-92, 48 h, read-out: GI; summary of the method: as §1
[9] = Growth inhibition of human NCI-ADR-RES cells at 10 uM after 48 hrs by SRB assay; conditions: read-out: GI; summary of the method: as §1
SK-MEL-5 = assay: Growth inhibition of human SK-MEL-5 cells at 10 uM after 48 hrs by SRB assay; conditions: SK-MEL-5, 48 h, read-out: GI; summary of the method: as §1
SNB-19 = assay: Growth inhibition of human SNB19 cells at 10 uM after 48 hrs by SRB assay; conditions: SNB-19, 48 h, read-out: GI; summary of the method: as §1
[10] = Growth inhibition of human LOXIMVI cells at 10 uM after 48 hrs by SRB assay; conditions: LOX IMVI, read-out: GI; summary of the method: as §1
MDA-MB-435 = assay: Growth inhibition of human MDA-MB-435 cells at 10 uM after 48 hrs by SRB assay; conditions: MDA-MB-435, 48 h, read-out: GI; summary of the method: as §1
DU-145 = assay: Growth inhibition of human DU145 cells at 10 uM after 48 hrs by SRB assay; conditions: DU-145, 48 h, read-out: GI; summary of the method: as §1
[11] = Growth inhibition of human OVCAR8 cells at 10 uM after 48 hrs by SRB assay; conditions: OVCAR-8, 48 h, read-out: GI; summary of the method: as §1
COLO 205 = assay: Growth inhibition of human COLO205 cells at 10 uM after 48 hrs by SRB assay; conditions: COLO 205, 48 h, read-out: GI
Summary of the method: (§2)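 NCI primary one-dose screen. A single concentration of 10^-5 M was added to the cell culture, followed by 48 h incubation and an SRB protein-dye endpoint read spectrophotometrically. Results are growth percentage relative to untreated control cells, reported as % growth inhibition.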

SN12C = assay: Growth inhibition of human SN12C cells at 10 uM after 48 hrs by SRB assay; conditions: read-out: GI; summary of the method: as §1
[12] = Growth inhibition of human HCC2998 cells at 10 uM after 48 hrs by SRB assay; conditions: HCC 2998, 48 h, read-out: GI; summary of the method: as §1
NCI-H522 = assay: Growth inhibition of human NCI-H522 cells at 10 uM after 48 hrs by SRB assay; conditions: NCI-H522, 48 h, read-out: GI; summary of the method: as §1
K562 = assay: Growth inhibition of human K562 cells at 10 uM after 48 hrs by SRB assay; conditions: K562, 48 h, read-out: GI; summary of the method: as §1
CCRF-CEM = assay: Growth inhibition of human CCRF-CEM cells at 10 uM after 48 hrs by SRB assay; conditions: read-out: GI; summary of the method: as §2
HCT-116 = assay: Growth inhibition of human HCT116 cells at 10 uM after 48 hrs by SRB assay; conditions: HCT-116, 48 h, read-out: GI; summary of the method: as §1
U-251 = assay: Growth inhibition of human U251 cells at 10 uM after 48 hrs by SRB assay; conditions: U-251, 48 h, read-out: GI; summary of the method: as §1
IGROV-1 = assay: Growth inhibition of human IGROV1 cells at 10 uM after 48 hrs by SRB assay; conditions: IGROV-1, 48 h, read-out: GI; summary of the method: as §1
TK-10 = assay: Growth inhibition of human TK10 cells at 10 uM after 48 hrs by SRB assay; conditions: TK-10, 48 h, read-out: GI; summary of the method: as §1
SK-OV-3 = assay: Growth inhibition of human SKOV3 cells at 10 uM after 48 hrs by SRB assay; conditions: SK-OV-3, 48 h, read-out: GI; summary of the method: as §1
[13] = Growth inhibition of human BT549 cells at 10 uM after 48 hrs by SRB assay; conditions: BT-549, 48 h, read-out: GI; summary of the method: as §2
786-0 = assay: Growth inhibition of human 786-0 cells at 10 uM after 48 hrs by SRB assay; conditions: 786-0, 48 h, read-out: GI; summary of the method: as §2

Cc1ccc(-c2nc3ccc(Cl)cc3c3nnnn23)cc1
inhibition of growth at 10 µM (Malme-3M): < 10% | inhibition of growth at 10 µM (NCI-H226): < 10% | inhibition of growth at 10 µM (NCI-H460): < 10% | inhibition of growth at 10 µM [1]: 11% | inhibition of growth at 10 µM [2]: < 10% | inhibition of growth at 10 µM [3]: 18% | inhibition of growth at 10 µM (SK-MEL-2): < 10% | inhibition of growth at 10 µM (HOP-62): 51% | inhibition of growth at 10 µM (PC-3): 18% | inhibition of growth at 10 µM (SW-620): 17% | inhibition of growth at 10 µM (M14): < 10% | inhibition of growth at 10 µM (SR): < 10% | inhibition of growth at 10 µM [4]: < 10% | inhibition of growth at 10 µM [5]: 11% | inhibition of growth at 10 µM (NCI-H322M): < 10% | inhibition of growth at 10 µM (MDA-MB-231): 27% | inhibition of growth at 10 µM [6]: 18% | inhibition of growth at 10 µM [7]: 24% | inhibition of growth at 10 µM [8]: < 10% | inhibition of growth at 10 µM [9]: < 10% | inhibition of growth at 10 µM (SK-MEL-5): < 10% | inhibition of growth at 10 µM (SNB-19): 11% | inhibition of growth at 10 µM [10]: < 10% | inhibition of growth at 10 µM (MDA-MB-435): 13% | inhibition of growth at 10 µM (DU-145): < 10% | inhibition of growth at 10 µM [11]: < 10% | inhibition of growth at 10 µM (COLO 205): < 10% | inhibition of growth at 10 µM (SN12C): 16% | inhibition of growth at 10 µM [12]: < 10% | inhibition of growth at 10 µM (NCI-H522): 21% | inhibition of growth at 10 µM (K562): 11% | inhibition of growth at 10 µM (CCRF-CEM): < 10% | inhibition of growth at 10 µM (HCT-116): < 10% | inhibition of growth at 10 µM (U-251): < 10% | inhibition of growth at 10 µM (IGROV-1): < 10% | inhibition of growth at 10 µM (TK-10): < 10% | inhibition of growth at 10 µM (SK-OV-3): 12% | inhibition of growth at 10 µM [13]: < 10% | inhibition of growth at 10 µM (786-0): < 10%
